From PubChem
aDG glyco act = activators of alpha-DG glycosylation, primary screen, uHTS, Pro5-aDG cells, AlphaScreen; alpha-DG glycosylation AlphaScreen (IIH6); 0% Pro5, 100% B10-LARGE cell signal; activation, % at 10 µM; hit rate 0.22% among 360,000; AID 624168, 2012;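 active means activation of at least 8% versus controls, or a plate z-score of at least 8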;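 further: Pro5 are CHO cells carrying HIG-tagged alpha-DG that lacks glycosylation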
TAG inh = inhibitors of triacylglycerol accumulation, primary screen, cell-based, uHTS, fluorescence, H9c2; H9c2 cells, Nile Red lipid (TAG) fluorescence; cells loaded with 200 µM oleic acid; inhibition, % at 12.5 µM; hit rate 0.66% among 230,000; AID 651582, 2012;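 active means pattern-corrected inhibition of lipid staining of at least 50% with the nuclear-stain viability signal not falling by more than 50%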
MC4R ag barr = MC4R agonists recruiting beta-arrestin, primary screen, cell-based, luminescence, agonist arm of biased-ligand search. AID 540308, 2011. hit rate 0.98% among 360,000. U2OS MC4R beta-arrestin complementation; percent of melanotan II response, DMSO zero. activation, % at 8.9 µM;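 active means activation above a per-plate cutoff, the mean activation of sample wells on that plate plus 3 SD, cut at about 8% in these data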
NTR1 ag = agonists of human NTR1, primary screen, imaging, U2OS cells, beta-arrestin-GFP, high content; AID 493036, 2011; NTR1-U2OS beta-arrestin-GFP spot imaging, agonist mode; hit rate 0.17% among 330,000; activation, % at 20 µM; Neurotensin receptor type 1 (Homo sapiens), P30989;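 active means activation at or above 40% of the spot to cytoplasm intensity ratio, with at least 20 cells analyzed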
Target sequence (P30989 whole entry, looked up): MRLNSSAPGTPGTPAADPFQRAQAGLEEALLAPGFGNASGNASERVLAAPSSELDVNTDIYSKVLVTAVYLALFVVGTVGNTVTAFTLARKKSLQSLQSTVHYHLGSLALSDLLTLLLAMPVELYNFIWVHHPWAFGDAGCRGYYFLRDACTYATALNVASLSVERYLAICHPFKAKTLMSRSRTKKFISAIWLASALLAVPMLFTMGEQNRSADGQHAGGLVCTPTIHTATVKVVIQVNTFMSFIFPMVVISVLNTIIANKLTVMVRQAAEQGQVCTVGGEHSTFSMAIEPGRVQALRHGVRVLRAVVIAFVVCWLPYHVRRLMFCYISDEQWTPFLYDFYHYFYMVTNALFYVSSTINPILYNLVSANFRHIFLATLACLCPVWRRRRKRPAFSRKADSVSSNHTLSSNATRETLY
MC4R antag cAMP = MC4R antagonists of cAMP signaling, primary screen, cell-based, TR-FRET, antagonist arm of biased-ligand search; Melanocortin receptor 4 (Homo sapiens), P32245; MC4R-expressing cells, MTII-stimulated cAMP, LANCE TR-FRET; inhibition, % at 6.5 µM; hit rate 0.48% among 360,000; AID 540295, 2011;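 active means inhibition above its plate's cutoff, the mean of tested wells on that plate plus 3 SD, cut at about 29% in these data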
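Material – human MC4R-expressing U2OS cells · Repeats – no replicates · Detection – TR-FRET with Eu-cAMP and labeled anti-cAMP, 671 nm · Times – compound 30 min, challenge 1 h, detection 1 h · Compound – single nominal compound dose of 6.5 µM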
Tb MetRS inh = T. brucei MetRS inhibitors, primary screen, biochemical, luminescence | methionyl-tRNA synthetase (Trypanosoma brucei brucei) | purified T. brucei MetRS, ATP depletion, Kinase-Glo luminescence | inhibition, % at 11.9 µM | hit rate 0.4% among 360,000 | AID 624268, 2012;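 active means inhibition above a per-plate cutoff of the control wells' mean inhibition plus 3 SD, cut at about 5.5% in these data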
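Material: T. brucei methionyl-tRNA synthetase, purified; reagent: substrates ATP, L-methionine and bulk Escherichia coli tRNA; dosing: 11.9 µM single point; timing: 15 min plus 2 h at 25 °C; detection: luminescence of leftover ATP; evaluation: % inhibition; control set: DMSO-only wells as low control; replicates: singlicate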
A number is an active result; n = inactive; x = no result shown. Compounds with a hit are over-represented: about 2.4% of the library has one in this group of screens.

SMILES | aDG glyco act | TAG inh | MC4R ag barr | NTR1 ag | MC4R antag cAMP | Tb MetRS inh
O=C(CSc1nc2cc(Cl)ccc2s1)NCc1ccc2c(c1)OCO2 | n | x | 9.5 | n | n | n
Cc1c(C(=O)OCC(=O)Nc2ccc(N3CCOCC3)cc2)oc2ccccc12 | n | n | 9.2 | n | n | n
Cc1ccc(C)c(NC(=O)CN(C)C(=O)Cc2ccc(Cl)cc2Cl)c1 | n | x | n | n | n | n
COc1ccc(/C=N/NC(=O)c2nc(Cl)c(Cl)c(N)c2Cl)cc1COc1ccc(F)cc1F | n | n | 11 | n | n | n
OCCN1CCN(C2Cc3cc(Cl)ccc3Sc3ccc(Cl)cc32)CC1 (centres undefined) (tested in a mixture with another compound) | n | n | 9.3 | n | n | n
Oc1c(C(Nc2ccccn2)c2ccccn2)ccc2cccnc12 (centres undefined) | n | n | n | n | n | n
O=C(C[n+]1cccc(C(=O)Nc2ccccc2)c1)c1ccccc1 | n | x | x | x | x | n
O=C(Cn1cc(/C=C\[N+](=O)[O-])c2ccccc21)Nc1ccccc1 | n | n | n | 47.2 | n | n
CNC[C@H](CC1CCCCC1)NC[C@H](Cc1ccccc1)NCCC12CC3CC(CC(C3)C1)C2 | n | n | 25.7 | n | n | n
COc1ccc(C2Nc3ccccc3C(=O)N2c2ccc(F)cc2)cc1CSc1ccccn1 (centres undefined) | n | x | 33.0 | n | n | n
CCCCCCCCOC(=O)CCc1c(C)[nH]c(=S)[nH]c1=O | n | n | 9.0 | n | n | n
COC(=O)c1ccc(N2C(c3ccsc3)=Cc3cc4c(cc3C2CC(=O)c2ccco2)OCO4)cc1 (centres undefined) | n | x | x | x | x | n
CN1C2C=CC(=O)C1C1C(=O)N(c3ccccc3)C(=O)C12 (centres undefined) | n | x | x | x | x | n
COc1ccccc1C(=O)NC(=Nc1nc2ccccc2o1)NC(=O)c1ccccc1OC | n | n | n | 40.5 | n | n
CCC1CCCN1Cn1cnc2c([nH]c3ccc(C)cc32)c1=O (centres undefined) | n | x | n | n | n | n
O=C(Nc1ccc(-c2nc3cc(Cl)ccc3c(=O)o2)cc1)c1ccco1 | n | x | n | n | n | n
Cc1ccc(S(=O)(=O)Nc2cccc3ncccc23)cc1 | n | n | n | n | n | n
Cc1ccc(NC(=O)C2(C)CCN2C(=O)Cc2ccccc2)cc1C (centres undefined) | n | n | n | x | n | n
O=C(CN1CCN(S(=O)(=O)c2ccc(F)cc2)CC1)Nc1ccc2c(c1)OCCO2 | n | n | n | n | n | n
Cc1ccc(Sc2c(C)nn(C(=O)c3cccc(S(=O)(=O)N4CCOCC4)c3)c2C)cc1 | n | x | 9.2 | n | n | n
CC1(Oc2cccc(F)c2)CCN(Cc2ccc(-c3ccccn3)cc2)C1 (centres undefined) | n | n | 8.6 | x | n | n
N/C(=N\OC(=O)c1ccccc1Br)c1ccc([N+](=O)[O-])cc1 | n | x | 8.6 | n | n | n
CCOC(=O)c1sc2nc(OCc3cccnc3)cc(C)c2c1N | n | x | x | x | x | n
COc1cc(C(=O)NC2CCN(C)CC2)ccc1Nc1ncc2c(n1)N(Cc1ccccc1)CCC(=O)N2C | n | 87.4 | n | x | n | n
COc1ccc(OC)c(C(=O)Cn2nnc(-c3ccc(N4CCOCC4)cc3)n2)c1 | n | n | 9.3 | n | n | n
COc1ccc(NC(=O)C2(C)CCN2C(=O)CC2CCCC2)cc1OC (centres undefined) | n | n | n | x | n | n
Nc1ccn(C2OC(CO)C(O)C2F)c(=O)n1 (centres undefined) | n | x | x | x | x | n
NC(=O)Nc1ccc(C(=O)OCC(=O)c2c[nH]c3ccccc23)cc1 | n | n | n | n | n | n
COC(=O)C[C@@H]1CC[C@H](NC(=O)Nc2cccc(F)c2)[C@@H](CO)O1 | n | x | x | x | x | n
O=C(Nc1ccc2c(c1)CCC2)c1cnn2c1NC(c1ccco1)CC2C(F)(F)F (centres undefined) | n | n | 16.8 | n | n | n
